According to ChEMBL document CHEMBL1124827, “The preparation of 2'-deoxy-2'-fluoro-1',2'-seconucleosides as potential antiviral agents” (J Med Chem, 1990):
Active and inactive are the calls of the source.

Columns and labels:
[1] = test system: unidentified adenovirus; test: (§1) In vitro antiviral activity was determined against Adenovirus type 2 in monolayer culture of H.Ep.2 cells; format: functional, organism-based
[2] = test system: LLC-MK2; test: In vitro antiviral activity was determined against Punta toro virus in monolayer culture of LLC-MK2 cells; format: functional, cell-based; details: Cercopithecidae
How it was run: (§2)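 Virus was adsorbed for 1 h onto monolayers: H.Ep.2 cells for Adenovirus type 2, LLC-MK2 cells for Punta Toro, and Vero cells for Sicilian sandfly fever. Medium with a range of drug concentrations was then added. On the day of maximum cytopathic effect in virus-control wells, the medium was removed and the monolayers were stained with crystal violet. Cytopathic effect was scored microscopically.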

[3] = test system: Vero; test: Antiviral activity was determined as inhibition of plaque formation against Rift Valley fever in monolayer culture of Vero cells; format: functional, cell-based; details: Chlorocebus sabaeus
[4] = test system: Vaccinia virus; test: Antiviral activity was determined against Vaccinia virus; format: functional, organism-based; details: Orthopoxvirus vaccinia
[5] = test system: Vero; test: In vitro antiviral activity was determined against Japanese encephalitis virus in monolayer culture of Vero cells; format: functional, cell-based; details: Chlorocebus sabaeus
[6] = test system: Vero; test: In vitro antiviral activity was determined against Sicilian Sandfly Fever virus in monolayer culture of Vero cells; format: functional, cell-based; details: Chlorocebus sabaeus; how it was run: as §2
[7] = test system: Vero; test: In vitro antiviral activity was determined against Yellow Fever virus in monolayer culture of Vero cells; format: functional, cell-based; details: Chlorocebus sabaeus
[8] = test system: Vesicular stomatitis virus; test: Antiviral activity was determined against Vesicular Stomatitus virus; format: functional, organism-based
[9] = test system: Human immunodeficiency virus 1; test: Antiviral activity was determined against Human immunodeficiency virus; format: functional, organism-based
[10] = test system: unidentified adenovirus; test: as §1; format: functional, organism-based; how it was run: as §2; remark: listed apart in the source
[11] = test system: Pichinde virus; test: Antiviral activity was determined against Pichinde virus; format: functional, organism-based

Measured: Activity

O=c1[nH]c(=O)n(COC(CO)C(O)CF)cc1I (stereo not given)
not listed: [9] | [10] | [11]
inactive: all other assays above

O=c1ccn(COC(CO)C(O)CF)c(=O)[nH]1 (stereo not given)
not listed: [10] | [11]
inactive: all other assays above

Nc1nc(O)c2ncn(COC(CO)C(O)CF)c2n1 (stereo not given)
not listed: [1] | [11]
inactive: all other assays above

Cc1cn(COC2COP(=O)(Oc3ccc([N+](=O)[O-])cc3)OC2CF)c(=O)[nH]c1=O (stereo not given)
inactive: [1] | [4] | [8]

Cc1cn(COC(CO)C(O)CF)c(=O)[nH]c1=O (stereo not given)
not listed: [10]
inactive: all other assays above

NC(=O)c1ncn(COC(CO)C(O)CF)n1 (stereo not given)
not listed: [9] | [10] | [11]
inactive: all other assays above

O=c1ccn(COC2COP(=O)(Oc3ccc([N+](=O)[O-])cc3)OC2CF)c(=O)[nH]1 (stereo not given)
inactive: [1] | [4] | [8]
